According to article PMC3063522 (Journal of agricultural and food chemistry, 2011):
In brackets after ≈: the same amount, converted by molar mass. Entries after “also recorded” stand apart in the source; their conditions may differ.

What was measured:
[1] = Cytotoxicity towards HL-60 cells in the antioxidant assay; type: cell-based; details: human, HL-60 promyelocytic leukemia cells
Cytotoxicity [2] = type: cell-based; details: human, SK-MEL malignant melanoma cells
Procedure, shortened: (§1)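 Anti-proliferative assay run alongside four human tumour lines (SK-MEL, KB, BT-549, SK-OV-3) and two noncancerous kidney lines (Vero, LLC-PK11). Doxorubicin served as the positive control.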

Cytotoxicity [3] = type: cell-based; details: human, SK-OV-3 ovary carcinoma cells
Procedure, shortened: as §1

Cytotoxicity [4] = type: cell-based; details: African green monkey, Vero kidney fibroblasts
Procedure, shortened: as §1

Cytotoxicity [5] = type: cell-based; details: human, KB oral epidermal carcinoma cells
Procedure, shortened: as §1

Phomopsis viticola = experiment: Antifungal broth dilution microbioassay, Phomopsis viticola; type: cell-based
Procedure, shortened: (§2)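 Broth microdilution adapted from the NCCLS M27-A yeast method for conidia-forming filamentous plant-pathogenic fungi. The commercial fungicide captan served as the internal standard in every assay. Means were compared by SAS analysis of variance with Fisher's protected LSD. For P. viticola and P. obscurans, activity was read at 120 and 144 h of incubation.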

[6] = Cytotoxicity to RAW 264.7 cells in the iNOS assay; type: cell-based, mouse; details: mouse, RAW 264.7 macrophages
Cytotoxicity [7] = type: cell-based; details: human, BT-549 breast ductal carcinoma cells
Procedure, shortened: as §1

mosquito larvae = experiment: Mosquito larvae toxicity bioassay; type: in vivo; details: Figure 4
Procedure, shortened: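 Larval toxicity bioassay, run in triplicate. Controls were untreated, DMSO-acetone carrier, and permethrin as the positive control.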

Cytotoxicity [8] = type: cell-based; details: pig, LLC-PK11 kidney epithelial cells
Procedure, shortened: as §1

[9] = tested on: adult A. aegypti female mosquitoes; experiment: Adult mosquito topical toxicity assay; type: in vivo; details: for Adult mosquito mortality rate ± SD: topical, 3.12 μg per insect, acetone/DMSO control gave 5.8±1.8%
Phomopsis obscurans = experiment: Antifungal broth dilution microbioassay, Phomopsis obscurans; type: cell-based
Procedure, shortened: as §2

Botrytis cinerea = experiment: Antifungal broth dilution microbioassay, Botrytis cinerea; type: cell-based
Procedure, shortened: as §2

[10] = at the highest concentrations, Figure 2D
[11] = 120 and 144 h (from 120 to 144 h)

SMILES | IC50 [1] [µg/mL] | IC50 (Cytotoxicity [2]) [µg/mL] | IC50 (Cytotoxicity [3]) [µg/mL] | IC50 (Cytotoxicity [4]) [µg/mL] | IC50 (Cytotoxicity [5]) [µg/mL] | Antifungal activity against P. viticola (Phomopsis viticola; 144 h of incubation) | Antifungal activity against P. viticola (Phomopsis viticola; [10]) | IC50 [6] [µg/mL] | IC50 (Cytotoxicity [7]) [µg/mL] | Toxicity to mosquito larvae (mosquito larvae) | IC50 (Cytotoxicity [8]) [µg/mL] | Adult mosquito mortality rate ± SD [9] | Antifungal activity against P. obscurans (Phomopsis obscurans; [11]) | Growth inhibition of B. cinerea (Botrytis cinerea; 48 h) | Growth inhibition of B. cinerea (Botrytis cinerea; 72 h) | Adult mosquito mortality ([9]; 6.25 μg/mosquito, positive standard) [%] | Antifungal activity against P. obscurans (Phomopsis obscurans; 144 h of incubation)
Oc1cccc(CCc2ccccc2)c1 [Compound 16] | 17 (≈ 85.7 µM) | > 25 | > 25 | > 25 | > 25 | statistically higher activity compared to 14 | appreciable activity | > 25 | > 25 | highest activity; also recorded: very low compared to the positive control permethrin | > 25 | – | – | – | – | – | –
COc1cccc(CCc2ccc(O)cc2)c1 [Compound 17] | 9 (≈ 39.4 µM) | > 25 | > 25 | > 25 | > 25 | – | – | > 25 | > 25 | – | > 25 | – | – | – | – | – | –
CC(C)(O)C(O)Cc1c(O)cc(/C=C/c2ccc(O)cc2)cc1O (stereo not shown) [Compound 8, arahypin-3] | > 25 | > 25 | > 25 | > 25 | > 25 | – | – | > 25 | > 25 | – | > 25 | marginally active | – | – | – | – | –
CC(C)/C=C/c1c(O)cc(/C=C/c2ccc(O)c(O)c2)cc1O [Compound 1, arachidin-1] | 5.2 (≈ 16.6 µM) | 15 (≈ 48 µM) | 14.5 (≈ 46.4 µM) | 12 (≈ 38.4 µM) | 4.8 (≈ 15.4 µM) | – | – | 8.3 (≈ 26.6 µM) | 4.8 (≈ 15.4 µM) | – | 2.8 (≈ 8.96 µM) | marginally active | did not exhibit any activity | – | – | – | –
Oc1cc(O)cc(/C=C/c2ccccc2)c1 [Compound 11, pinosylvin] | 18 (≈ 84.8 µM) | 12.5 (≈ 58.9 µM) | 17 (≈ 80.1 µM) | 13 (≈ 61.2 µM) | 13.8 (≈ 65 µM) | – | essentially inactive | 10.5 (≈ 49.5 µM) | 13 (≈ 61.2 µM) | significantly lower toxicity | 10.5 (≈ 49.5 µM) | – | – | minimal activity | no activity | – | –
Oc1ccc(/C=C/c2ccccc2)cc1O [Compound 12] | > 25 | > 25 | > 25 | > 25 | > 25 | – | essentially inactive | > 25 | > 25 | – | > 25 | – | – | minimal activity | no activity | – | –
COc1cccc(/C=C/c2ccc(O)cc2)c1 [Compound 13] | 4 (≈ 17.7 µM) | > 25 | > 25 | > 25 | > 25 | – | appreciable activity | 19.5 (≈ 86.2 µM) | > 25 | highest activity; also recorded: very low compared to the positive control permethrin | > 25 | – | – | – | – | – | –
Oc1cccc(/C=C/c2ccccc2)c1 [Compound 14] | 19 (≈ 96.8 µM) | > 25 | > 25 | > 25 | > 25 | – | – | 22 (≈ 112 µM) | > 25 | highest activity; also recorded: very low compared to the positive control permethrin | > 25 | – | – | – | – | – | –
Oc1ccc(/C=C/c2cccc(O)c2)cc1 [Compound 15, trans-3,4′-dihydroxystilbene] | 4 (≈ 18.8 µM) | > 25 | > 25 | 19.5 (≈ 91.9 µM) | > 25 | – | – | > 25 | > 25 | – | 12 (≈ 56.5 µM) | – | – | – | – | – | –
COc1cc(/C=C/c2ccccc2)cc(OC)c1 [Compound 18] | > 25 | > 25 | > 25 | > 25 | > 25 | – | – | > 25 | > 25 | highest activity; also recorded: very low compared to the positive control permethrin | > 25 | – | – | – | – | – | –
CC1(C)C(C=C(Cl)Cl)C1C(=O)OCc1cccc(Oc2ccccc2)c1 (stereo not shown) [permethrin, reference compound] | – | – | – | – | – | – | – | – | – | – | – | – | – | – | – | 100 | –
COc1cc(O)cc(/C=C/c2ccccc2)c1 [Compound 19] | 18 (≈ 79.5 µM) | > 25 | > 25 | > 25 | > 25 | – | appreciable activity | 12 (≈ 53 µM) | > 25 | highest activity; also recorded: somewhat greater activity | > 25 | – | – | – | – | – | –
COc1cccc2c1C(=O)c1c(O)c3c(c(O)c1C2=O)C[C@@](O)(C(=O)CO)C[C@@H]3O[C@H]1C[C@H](N)[C@H](O)[C@H](C)O1 [Doxorubicin, reference compound] | 0.24 (≈ 0.442 µM) | 0.8 (≈ 1.47 µM) | 1.3 (≈ 2.39 µM) | > 5 | 1.45 (≈ 2.67 µM) | – | – | – | 1.35 (≈ 2.48 µM) | – | 0.9 (≈ 1.66 µM) | – | – | – | – | – | –
CC(C)/C=C/c1c(O)cc(/C=C/C2=CC(=O)OC2CC(=O)O)cc1O (stereo not shown) [Compound 4, SB-1] | > 25 | > 25 | > 25 | > 25 | > 25 | – | – | > 25 | > 25 | – | > 25 | – | did not exhibit any activity | – | – | – | –
CC(C)=CCC/C(C)=C/Cc1c(O)cc(/C=C/c2ccc(O)cc2O)cc1O [Compound 22, chlorophorin] | 25 (≈ 65.7 µM) | > 25 | > 25 | 15.5 (≈ 40.7 µM) | > 25 | – | appreciable activity | 9 (≈ 23.7 µM) | 20 (≈ 52.6 µM) | – | 14.5 (≈ 38.1 µM) | – | – | very high growth inhibition values | very high growth inhibition values | – | –
COc1ccc(/C=C/c2cc(O)cc(O[C@@H]3O[C@H](CO)[C@@H](O)[C@H](O)[C@H]3O)c2)cc1O [Compound 23, rhapontin, reference compound] | 20 (≈ 47.6 µM) | > 25 | > 25 | > 25 | > 25 | – | – | > 25 | > 25 | significantly lower toxicity | > 25 | – | – | – | very high growth inhibition values | – | –
CC(C)/C=C/c1c(O)cc(/C=C/c2ccccc2)cc1O [Compound 6, arahypin-1] | > 31.3 | > 25 | > 25 | > 25 | > 25 | more fungicidal | – | > 25 | > 25 | – | > 25 | – | highest levels of inhibition | – | – | – | more fungicidal
CC(C)(O)C(O)Cc1c(O)cc(/C=C/c2ccccc2)cc1O (stereo not shown) [Compound 9, arahypin-4] | > 31.3 | > 25 | > 25 | > 25 | > 25 | – | – | > 25 | > 25 | – | > 25 | 10±0.0% | – | – | – | – | –
C=C1C(=O)O[C@H]2[C@H]1CC/C(C)=C/CC[C@@]1(C)O[C@@H]21 [Parthenolide, reference compound] | – | – | – | – | – | – | – | 13.5 (≈ 54.4 µM) | – | – | – | – | – | – | – | – | –
